Assay results: article PMC12467390 (ACS infectious diseases, 2025)
≈ marks a conversion by molar mass, not a printed value. Like-named read-outs stand apart in the source and are kept apart here.

How the values were obtained:
[1] = target: TetX6 (Chryseobacterium oncorhynchi, UniProt A0A316WTJ0); format: biochemical; conditions: dark; no pre-incubation; none detected = no inhibition up to 2.5 mM
[2] = target: 4-hydroxybenzoate-3-monooxygenase (PHBH) (Pseudomonas fluorescens, UniProt P00438); assay: PHBH NADPH consumption assay; format: biochemical
Sequence of 4-hydroxybenzoate-3-monooxygenase (PHBH) (P00438 whole entry): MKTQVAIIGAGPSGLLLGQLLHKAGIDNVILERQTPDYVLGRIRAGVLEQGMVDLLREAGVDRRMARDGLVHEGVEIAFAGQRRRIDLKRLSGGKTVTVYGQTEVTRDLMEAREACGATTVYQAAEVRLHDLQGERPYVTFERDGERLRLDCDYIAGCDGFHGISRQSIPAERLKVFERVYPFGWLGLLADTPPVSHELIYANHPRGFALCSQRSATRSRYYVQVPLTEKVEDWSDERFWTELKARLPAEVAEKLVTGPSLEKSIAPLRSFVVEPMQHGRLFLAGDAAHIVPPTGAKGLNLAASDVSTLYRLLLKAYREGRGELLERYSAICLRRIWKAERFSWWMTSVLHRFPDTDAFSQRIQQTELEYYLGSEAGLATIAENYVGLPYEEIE
Procedure, shortened: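 PHBH came from a codon-optimized pobA gene expressed in E. coli: grown at 37 °C in LB with kanamycin, induced with 1 mM IPTG at 15 °C for 12–15 h. It was purified by imidazole elution at pH 8.0 and dialyzed overnight. Activity was measured with para-hydroxybenzoic acid as substrate, following NADPH consumption at A340. Time-dependence was assessed by pre-incubating inhibitor with enzyme for varying times before starting the reaction.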

[3] = tested on: TetX7; assay: Steady-state TC consumption assay; format: biochemical; conditions: dark; for Apparent IC50 Values, TetX7: no pre-incubation, none detected = no inhibition up to 2.5 mM; for Time-dependence of TetX7 inhibition: pre-incubation 0-240 min
[4] = target: Tet50 (Unknown prokaryotic organism, UniProt A0A059WYP6); assay: Steady-state TC consumption assay; format: biochemical; conditions: for Apparent decay constant of IC50 versus pre-incubation time: Tet50
Sequence of Tet50 (A0A059WYP6 whole entry): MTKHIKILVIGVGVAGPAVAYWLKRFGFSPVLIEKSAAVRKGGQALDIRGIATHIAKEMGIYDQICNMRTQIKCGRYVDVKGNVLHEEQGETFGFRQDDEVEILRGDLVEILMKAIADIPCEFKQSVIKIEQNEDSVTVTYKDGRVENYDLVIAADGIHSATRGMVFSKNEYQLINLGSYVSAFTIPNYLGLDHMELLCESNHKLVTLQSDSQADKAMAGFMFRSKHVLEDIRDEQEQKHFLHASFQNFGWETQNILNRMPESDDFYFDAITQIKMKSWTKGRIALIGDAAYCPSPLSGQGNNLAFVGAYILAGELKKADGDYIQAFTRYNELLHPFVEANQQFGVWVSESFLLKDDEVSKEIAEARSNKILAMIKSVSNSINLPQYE

[5] = tested on: E. coli DH5αZ1 empty vector (pZE24); assay: MIC by broth microdilution, empty vector control; format: cell-based; conditions: for MIC: Escherichia coli; for MIC, Empty, + TC: presence of 8 μg/mL TC
[6] = tested on: E. coli DH5αZ1 expressing TetX7 from pZE24; assay: MIC by broth microdilution, TetX7::pZE24; format: cell-based; conditions: for MIC, TetX7, + TC: presence of 8 μg/mL TC
[7] = tested on: E. coli DH5αZ1 expressing Tet50 from pZE24; assay: MIC by broth microdilution, Tet50::pZE24; format: cell-based; conditions: Escherichia coli, read-out: MIC, Tet50, − TC
[8] = tested on: TetX7; assay: Reversibility of TetX7 inhibition by exhaustive dialysis; format: biochemical; conditions: 60 min pre-incubation in the dark; dialysis at 4 °C
[9] = tested on: E. coli DH5αZ1 empty vector (pZE24); conditions: aTC alone; empty vector control; ref [28],[30],[31]; cited from earlier work
[10] = tested on: E. coli DH5αZ1 expressing Tet50 from pZE24; conditions: aTC alone, ref [28],[30],[31]; cited from earlier work
[11] = tested on: E. coli DH5αZ1 expressing TetX7 from pZE24; conditions: aTC alone, ref [28],[30],[31]; cited from earlier work
[12] = tested on: E. coli DH5αZ1 expressing TetX7 or Tet50; conditions: TC at 8 μg/mL; resistant strains; ref [28],[30],[31]; cited from earlier work
[13] = dark, compounds 1 and 2 up to 2.5 mM
[14] = shielded from light, pre-incubation 0-240 min

Question: For `CC1(NCc2ccccc2)CC1` [Compound 1, N-(1-methyl)cyclopropylbenzylamine], which “Apparent IC50 Values, TetX6” value [1] is on record?
Answer: The value was “none detected^a”.

Question: What about the “Inhibition of PHBH” value ([2]; blue light irradiation) of the same compound?
Answer: The value was “potent time-dependent and dose-dependent inhibition”.

Question: And the “Inhibition of PHBH” value [2, 13]?
Answer: The value was “no inhibition”.

Question: And the “Apparent IC50 Values, TetX7” value [3]?
Answer: The value was “none detected^a”.

Question: What about the “Time-dependence of Tet50 inhibition” value ([4]; blue light irradiation) of the same compound?
Answer: Its value is “inhibit Tet50 in a time-dependent manner”.

Question: Which results are given for `C#CCN(C)Cc1ccccc1` [Compound 2, N-methyl-N-benzyl-propargylamine]?
Answer: Apparent IC50 Values, TetX6 [1]: none detected^a; Inhibition of PHBH ([2]; blue light irradiation): potent time-dependent and dose-dependent inhibition; Inhibition of PHBH [2, 13]: no inhibition; Apparent IC50 Values, TetX7 [3]: none detected^a; Time-dependence of Tet50 inhibition ([4]; blue light irradiation): inhibit Tet50 in a time-dependent manner

Question: For `Cc1c2c(c(O)c3c(O)c(CNC4(C)CC4)ccc13)C(=O)[C@]1(O)C(=O)C(C(N)=O)=C(O)[C@@H](N(C)C)[C@@H]1C2.Cl` [Compound 3, (4S,4aS,12aS)-4-(dimethylamino)-3,10,11,12a-tetrahydroxy-6-methyl-9-(((1-methylcyclopropyl)amino)methyl)-1,12-dioxo-1,4,4a,5,12,12a-hexahydrotetracene-2-carboxamide hydrochloride], which “Time-dependence of PHBH inhibition” value ([2]; dark) is on record?
Answer: The value was “time-dependence was observed”.

Question: And the “Inhibition of PHBH” value [2, 13]?
Answer: The value was “Inhibition was detected”.

Question: What about the “Time-dependence of TetX7 inhibition” value [3] of the same compound?
Answer: The value was “did not observe any time-dependence”.

Question: And the MIC ([5]; read-out: MIC, Empty, − TC)?
Answer: Its MIC is 32 mg/L.

Question: And the “MIC, Empty, + TC” value [5]?
Answer: Its value is under 1 mg/L.

Question: What about the “MIC, TetX7, + TC” value [6] of the same compound?
Answer: The value was 8 mg/L.

Question: What about the “Apparent decay constant of IC50 versus pre-incubation time” value ([4]; blue light irradiation) of the same compound?
Answer: Its value is 0.9 ± 0.3 min⁻¹.

Question: And the “Time-dependence of Tet50 inhibition” value [4, 14]?
Answer: The value was “clear decrease in the apparent IC50 value correlating to longer enzyme–inhibitor pre-incubation times”.

Question: Which MIC [7] does the source give for `C#CCNCc1ccc2c(C)c3c(c(O)c2c1O)C(=O)[C@]1(O)C(=O)C(C(N)=O)=C(O)[C@@H](N(C)C)[C@@H]1C3.Cl` [Compound 4, (4S,4aS,12aS)-4-(dimethylamino)-3,10,11,12a-tetrahydroxy-6-methyl-1,12-dioxo-9-((prop-2-yn-1-ylamino)methyl)-1,4,4a,5,12,12a-hexahydrotetracene-2-carboxamide hydrochloride] here?
Answer: The MIC was 32 mg/L.

Question: What about the “Time-dependence of PHBH inhibition” value ([2]; dark) of the same compound?
Answer: Its value is “time-dependence was observed”.

Question: And the “Inhibition of PHBH” value [2, 13]?
Answer: Its value is “Inhibition was detected”.

Question: And the “Time-dependence of TetX7 inhibition” value [3]?
Answer: Its value is “did not observe any time-dependence”.

Question: And the MIC ([5]; read-out: MIC, Empty, − TC)?
Answer: The MIC was 32 mg/L.

Question: What about the “MIC, Empty, + TC” value [5] of the same compound?
Answer: The value was under 1 mg/L.

Question: And the “MIC, TetX7, + TC” value [6]?
Answer: The value was 2 mg/L.

Question: And the “Time-dependence of Tet50 inhibition” value ([4]; blue light irradiation)?
Answer: Its value is “slower time-dependent inactivation”.

Question: What about the “Time-dependence of Tet50 inhibition” value [4, 14] of the same compound?
Answer: The value was “clear decrease in the apparent IC50 value correlating to longer enzyme–inhibitor pre-incubation times”.

Question: Which “TetX7 activity after exhaustive dialysis versus before” value [8] does the source give for `C#CCN(C)Cc1ccc2c(C)c3c(c(O)c2c1O)C(=O)[C@]1(O)C(=O)C(C(N)=O)=C(O)[C@@H](N(C)C)[C@@H]1C3` [Compound 5, (4S,4aS,12aS)-4-(dimethylamino)-3,10,11,12a-tetrahydroxy-6-methyl-9-((methyl(prop-2-yn-1-yl)amino)methyl)-1,12-dioxo-1,4,4a,5,12,12a-hexahydrotetracene-2-carboxamide] here?
Answer: Its value is “reversed upon exhaustive dialysis”.

Question: And the “Time-dependence of TetX7 inhibition” value [3]?
Answer: Its value is “did not observe any time-dependence”.

Question: And the “MIC, Empty, + TC” value [5]?
Answer: Its value is under 1 mg/L.

Question: And the MIC ([6]; Escherichia coli, read-out: MIC, TetX7, − TC)?
Answer: The MIC was 64 mg/L (≈ 126 µM).

Question: What about the “MIC, TetX7, + TC” value [6] of the same compound?
Answer: The value was 2 mg/L.

Question: And the “Apparent decay constant of IC50 versus pre-incubation time” value ([4]; blue light irradiation)?
Answer: Its value is 0.5 ± 0.1 min⁻¹.

Question: And the “Time-dependence of Tet50 inhibition” value ([4]; blue light irradiation)?
Answer: The value was “time- and light- dependent irreversible inactivation of Tet50”.

Question: What about the “Time-dependence of Tet50 inhibition” value [4, 14] of the same compound?
Answer: Its value is “clear decrease in the apparent IC50 value correlating to longer enzyme–inhibitor pre-incubation times”.

Question: With `CN(C)[C@@H]1C(O)=C(C(N)=O)C(=O)[C@@]2(O)C(O)=C3C(=O)c4c(O)cccc4[C@@](C)(O)[C@H]3C[C@@H]12` [TC, tetracycline, reference compound] as the compound, how does the MIC ([5]; read-out: MIC of TC) read?
Answer: The MIC was 1 mg/L.

Question: Which “MIC of aTC” value [9] does the source give for `Cc1c2c(c(O)c3c(O)cccc13)C(=O)[C@]1(O)C(=O)C(C(N)=O)=C(O)[C@@H](N(C)C)[C@@H]1C2` [aTC, anhydrotetracycline] here?
Answer: Its value is 4 mg/L.

Question: What about the “MIC of aTC” value [10] of the same compound?
Answer: The value was 8 mg/L.

Question: What about the “MIC of aTC” value [11] of the same compound?
Answer: The value was 8 mg/L.

Question: What about the “Inhibitor concentration that rescues growth inhibitory activity of TC” value [12] of the same compound?
Answer: Its value is at least 2 µg/mL.

Question: What about the “Inhibition of PHBH” value [2, 13] of the same compound?
Answer: The value was “Inhibition was detected”.

Question: What about the “Time-dependence of TetX7 inhibition” value [3] of the same compound?
Answer: The value was “did not observe any time-dependence”.

Question: What about the “Time-dependence of Tet50 inhibition” value ([4]; blue light irradiation) of the same compound?
Answer: The value was “time-dependent inhibition”.

Question: What about the “Time-dependence of Tet50 inhibition” value [4, 14] of the same compound?
Answer: The value was “not time-dependent”.
